Results on seven molecules are retold here after ChEMBL document CHEMBL4346663, “N-Cinnamoylanthranilates as human TRPA1 modulators: Structure-activity relationships and channel binding sites” (Eur J Med Chem, 2019).

Activity calls are given as the source filed them. The calls are words filed in the database; no cut-off is given here.

Data set [1] concerns the target T1, Transient receptor potential cation channel subfamily A member 1 (Homo sapiens, UniProt O75762). Nature of the data set: Agonist activity at human TRPA1 expressed in HEK293 cells assessed as increase in calcium influx by Fluo-4-AM dye based fluorescence assay. Type of data set: cell-based. Conditions: read-out: EC50. Put shortly: (§1)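 Stably transfected hTRPA1- or hTRPM8-HEK293 cells on poly-D-lysine plates for 48 h, loaded with Fluo-4AM (2 µM, 45 min, dark, room temperature), in isotonic HEPES buffer pH 7.4. FlexStation 240 s run: 20 s baseline, compound added, calcimycin added at 180 s. ΔRFU expressed as % calcimycin, DMSO-subtracted. Screening N = 3. Dose-response curves fitted for logEC50 (N = 3 in duplicate or triplicate).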

For data set [2], the target named is T1, Transient receptor potential cation channel subfamily A member 1. In words: Agonist activity at human TRPA1 expressed in HEK293 cells assessed as increase in calcium influx by Calcium-5 dye based fluorescence assay. In kind it is cell-based.
The subject of data set [3] is Transient receptor potential cation channel subfamily A member 1 (Homo sapiens), O75762 [F909A]. Nature of the data set: Agonist activity at human TRPA1 Phe909Ala mutant expressed in HEK293 cells assessed as Ca2+ influx at 30 uM by fluorescence assay. Type of data set: cell-based. The gist of the method:
(§2)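 HEK293 cells stably expressing hTRPA1 point mutants (C621A, F909A or F944A), single-cell cloned under G418 selection. Cells plated on poly-D-lysine for 48 h, loaded with Fluo-4AM 2 µM for 45 min at room temperature. FlexStation read (ex 485/em 538 nm): 20 s baseline, compound added, calcimycin added at 180 s. Response expressed as % calcimycin from ΔRFU, vehicle-subtracted, and compared with wild-type hTRPA1 cells.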

For data set [4], the system named is Transient receptor potential cation channel subfamily A member 1 (Homo sapiens), O75762 [F944A]. Nature of the data set: Agonist activity at human TRPA1 Phe944Ala mutant expressed in HEK293 cells assessed as Ca2+ influx at 30 uM by fluorescence assay. Type of data set: cell-based. The gist of the method: as §2
Sequence of Transient receptor potential cation channel subfamily A member 1 (Homo sapiens), O75762 [F944A] (O75762 whole entry F944A): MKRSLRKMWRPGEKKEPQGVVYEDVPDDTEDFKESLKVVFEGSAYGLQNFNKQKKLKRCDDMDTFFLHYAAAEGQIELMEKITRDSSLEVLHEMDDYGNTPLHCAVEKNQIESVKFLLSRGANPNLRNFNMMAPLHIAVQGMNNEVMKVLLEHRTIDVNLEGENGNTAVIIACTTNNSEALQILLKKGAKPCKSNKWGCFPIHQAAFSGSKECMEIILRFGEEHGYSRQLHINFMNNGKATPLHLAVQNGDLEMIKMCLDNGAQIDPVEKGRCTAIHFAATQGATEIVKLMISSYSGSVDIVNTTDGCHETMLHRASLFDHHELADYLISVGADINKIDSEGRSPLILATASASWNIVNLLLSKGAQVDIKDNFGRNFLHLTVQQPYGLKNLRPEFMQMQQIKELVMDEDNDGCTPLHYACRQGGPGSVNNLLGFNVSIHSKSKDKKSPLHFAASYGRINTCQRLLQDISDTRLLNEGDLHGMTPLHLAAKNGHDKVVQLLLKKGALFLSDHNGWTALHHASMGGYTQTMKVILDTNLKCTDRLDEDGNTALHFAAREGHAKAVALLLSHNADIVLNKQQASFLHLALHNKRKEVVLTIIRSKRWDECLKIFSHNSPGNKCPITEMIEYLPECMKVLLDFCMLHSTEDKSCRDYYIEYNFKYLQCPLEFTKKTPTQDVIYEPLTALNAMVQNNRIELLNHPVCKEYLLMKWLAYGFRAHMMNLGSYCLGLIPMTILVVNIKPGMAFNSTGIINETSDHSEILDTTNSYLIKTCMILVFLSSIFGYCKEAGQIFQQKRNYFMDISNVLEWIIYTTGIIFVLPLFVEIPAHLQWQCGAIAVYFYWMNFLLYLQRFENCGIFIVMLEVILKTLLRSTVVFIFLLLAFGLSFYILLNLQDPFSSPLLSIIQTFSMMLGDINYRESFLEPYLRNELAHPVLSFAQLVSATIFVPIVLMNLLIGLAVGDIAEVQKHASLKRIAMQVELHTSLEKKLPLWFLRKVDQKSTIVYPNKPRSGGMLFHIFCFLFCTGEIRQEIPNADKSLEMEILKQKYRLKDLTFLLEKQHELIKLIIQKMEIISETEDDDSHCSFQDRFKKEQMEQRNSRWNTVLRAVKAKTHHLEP
The test system is the same in data set [5]. In words: Agonist activity at human TRPA1 Phe944Ala mutant expressed in HEK293 cells assessed as Ca2+ influx at 10 uM by fluorescence assay. Type of data set: cell-based. The gist of the method:
as §2

Data set [6] is filed under the species Cavia porcellus. Nature of the data set: Antagonist activity at TRPA1 in Dunkin-Hartley guinea pig vagus nerve assessed as inhibition of ACR-stimulated vagus nerve by measuring depolarization at 100 uM incubated for 10 mins followed by ACR stimulation for 140 secs […]. Put shortly: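 Guinea pig vagus nerve (male Dunkin-Hartley) in Krebs-Henseleit buffer; compound from DMSO stock diluted 1000×. Two control acrolein (300 µM, 2 min) responses, each washed to baseline. Then 10 min compound pretreatment and re-stimulation with acrolein 300 µM for 2 min 20 s. After washout, a recovery acrolein response was taken. Depolarization recorded in mV.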

Data set [7] addresses T2, Transient receptor potential cation channel subfamily M member 8 (Homo sapiens, UniProt Q7Z2W7). Nature of the data set: Antagonist activity at human TRPM8 expressed in HEK293 cells assessed as inhibition in WS5-induced increase in calcium influx incubated for 10 mins prior to WS5 challenge by Fluo-4-AM dye based fluorescence assay. Type of data set: cell-based. The gist of the method:
(§3)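 hTRPM8-HEK293 cells loaded with Fluo-4AM (2 µM, 45 min). Test compound pre-incubated 10 min before WS5 standard agonist. FlexStation fluorescence at 485/538 nm. ΔRFU given as % of WS5 response after DMSO vehicle subtraction. N = 3. IC50 from dose-response curves.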
Target sequence in this assay (Q7Z2W7 whole entry): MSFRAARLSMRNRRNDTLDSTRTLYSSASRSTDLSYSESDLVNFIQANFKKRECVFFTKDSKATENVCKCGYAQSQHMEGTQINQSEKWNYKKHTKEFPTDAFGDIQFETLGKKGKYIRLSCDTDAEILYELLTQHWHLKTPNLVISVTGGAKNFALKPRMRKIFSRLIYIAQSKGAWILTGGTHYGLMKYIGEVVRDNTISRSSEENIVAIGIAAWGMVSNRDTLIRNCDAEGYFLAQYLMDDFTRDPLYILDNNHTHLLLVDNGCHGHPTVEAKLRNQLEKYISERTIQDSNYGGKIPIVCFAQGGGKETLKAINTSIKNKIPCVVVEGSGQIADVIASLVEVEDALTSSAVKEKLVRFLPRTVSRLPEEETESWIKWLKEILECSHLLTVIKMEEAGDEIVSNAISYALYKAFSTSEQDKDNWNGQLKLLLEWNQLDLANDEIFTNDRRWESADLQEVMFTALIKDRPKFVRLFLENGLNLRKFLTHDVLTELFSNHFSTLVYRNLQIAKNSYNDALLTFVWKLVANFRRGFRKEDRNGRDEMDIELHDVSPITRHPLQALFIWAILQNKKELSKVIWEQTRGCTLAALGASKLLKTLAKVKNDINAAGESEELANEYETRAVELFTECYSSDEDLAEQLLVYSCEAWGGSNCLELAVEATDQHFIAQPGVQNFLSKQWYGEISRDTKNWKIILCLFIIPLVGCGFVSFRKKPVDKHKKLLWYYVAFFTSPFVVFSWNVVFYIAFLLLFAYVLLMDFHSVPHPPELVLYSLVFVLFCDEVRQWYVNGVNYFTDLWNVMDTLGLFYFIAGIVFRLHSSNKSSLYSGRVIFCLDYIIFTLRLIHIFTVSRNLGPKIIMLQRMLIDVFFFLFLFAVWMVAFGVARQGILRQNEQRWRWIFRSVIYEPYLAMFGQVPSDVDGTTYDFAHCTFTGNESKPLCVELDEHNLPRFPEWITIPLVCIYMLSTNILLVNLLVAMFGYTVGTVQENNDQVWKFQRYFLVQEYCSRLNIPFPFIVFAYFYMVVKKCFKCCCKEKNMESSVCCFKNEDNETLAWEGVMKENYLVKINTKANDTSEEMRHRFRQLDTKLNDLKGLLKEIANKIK

In data set [8] the target is T1, Transient receptor potential cation channel subfamily A member 1. In words: Agonist activity at human TRPA1 expressed in HEK293 cells assessed as increase in calcium influx at 30 uM by Fluo-4-AM dye based fluorescence assay relative to calcimycin. In kind it is cell-based. The gist of the method: as §1
The target in data set [9] is T2, Transient receptor potential cation channel subfamily M member 8. Nature of the data set: Antagonist activity at human TRPM8 expressed in HEK293 cells assessed as increase in calcium influx at 100 uM incubated for 10 mins prior to WS5 challenge by Fluo-4-AM dye based fluorescence assay relative to WS5. Type of data set: cell-based. Set-up: scale not given: the % may be the effect or the level left. The gist of the method: as §3
Target sequence in this assay (Q7Z2W7 whole entry, looked up): as the sequence (Q7Z2W7 whole entry) above

Data set [10] concerns the target T1, Transient receptor potential cation channel subfamily A member 1. Nature of the data set: Antagonist activity at human TRPA1 expressed in HEK293 cells assessed as increase in calcium influx at 100 uM incubated for 10 mins prior to CA addition by Fluo-4-AM dye based fluorescence assay relative to CA. In kind it is cell-based. On the set-up: scale not given: the % may be the effect or the level left. The gist of the method: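 hTRPA1-HEK293 cells loaded with Fluo-4AM (2 µM). Compound pre-incubated 10 min, then cinnamaldehyde standard agonist added. FlexStation read, ex 485/em 538 nm. ΔRFU normalized to the CA response set at 100 % after DMSO vehicle subtraction. N = 3. logIC50 taken from dose-response fits.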

Data set [11] can be described thus: Dissociation constant, pKa of the compound at pH 7.4. Type of data set: physicochemical.
The species entered for data set [12] is Cavia porcellus. Nature of the data set: Agonist activity at TRPA1 in Dunkin-Hartley guinea pig vagus nerve assessed as activation of vagus nerve by measuring depolarization at 100 uM […]. The gist of the method: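 Isolated vagus nerves from male Dunkin-Hartley guinea pigs (300-400 g, eight animals). Compound DMSO stocks diluted 1000× in Krebs-Henseleit buffer. Viability checked with capsaicin (1 µM) at the start and acrolein (300 µM) at the end. Single non-cumulative concentrations applied for 2 min each, with KH wash to baseline between them. DMSO vehicle run alike. Depolarization recorded in mV.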

Data set [13] has as its system Transient receptor potential cation channel subfamily A member 1 (Homo sapiens), O75762 [F909A]. In words: Agonist activity at human TRPA1 Phe909Ala mutant expressed in HEK293 cells assessed as Ca2+ influx at 10 uM by fluorescence assay. In kind it is cell-based. Put shortly: as §2
The target in data set [14] is T2, Transient receptor potential cation channel subfamily M member 8. In words: Agonist activity at human TRPM8 expressed in HEK293 cells assessed as increase in calcium influx at 100 uM by Fluo-4-AM dye based fluorescence assay relative to calcimycin. In kind it is cell-based. Put shortly:
as §1
Target sequence in this assay (Q7Z2W7 whole entry, looked up): as the sequence (Q7Z2W7 whole entry) above

For data set [15] the target is unchanged. Nature of the data set: Agonist activity at human TRPM8 expressed in HEK293 cells assessed as increase in calcium influx at 30 uM by Fluo-4-AM dye based fluorescence assay relative to calcimycin. Type of data set: cell-based. The gist of the method:
as §1
Target sequence in this assay (Q7Z2W7 whole entry, looked up): as the sequence (Q7Z2W7 whole entry) above

In data set [16] the target is T1, Transient receptor potential cation channel subfamily A member 1. In words: Agonist activity at human TRPA1 expressed in HEK293 cells assessed as increase in calcium influx by FLIPR analysis. In kind it is cell-based. Put shortly:
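Stably transfected hTRPA1-HEK293 cells plated on poly-D-lysine at 12500 cells per well, grown 48 h, loaded with 2 µM Fluo-4AM for 45 min in the dark at room temperature. Assayed in isotonic HEPES buffer (pH 7.4) on a plate reader, ex 485/em 538 nm. Compound added at 20 s, calcimycin at 180 s. ΔRFU taken as % calcimycin after DMSO subtraction. Three independent experiments.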

Data set [17] concerns Transient receptor potential cation channel subfamily A member 1 (Homo sapiens), O75762 [C621A]. In words: Agonist activity at human TRPA1 […] mutant expressed in HEK293 cells assessed as Ca2+ influx at 1 uM by fluorescence assay. In kind it is cell-based.
Sequence of Transient receptor potential cation channel subfamily A member 1 (Homo sapiens), O75762 [C621A] (O75762 whole entry C621A): as the sequence (O75762 whole entry F944A) above, with C621A, A944F counted along it
Data set [18] has as its system Transient receptor potential cation channel subfamily A member 1 (Homo sapiens), O75762 [F909A]. Nature of the data set: Agonist activity at human TRPA1 Phe909Ala mutant expressed in HEK293 cells assessed as Ca2+ influx at 1 uM by fluorescence assay. Type of data set: cell-based. The gist of the method: as §2
Data set [19] deals with T1, Transient receptor potential cation channel subfamily A member 1. In words: Agonist activity at human TRPA1 expressed in CHO cells assessed as increase in calcium influx by Fluo-4-AM dye based fluorescence assay. In kind it is cell-based.
In data set [20] the test system is Transient receptor potential cation channel subfamily A member 1 (Homo sapiens), O75762 [C621A]. In words: Agonist activity at human TRPA1 […] mutant expressed in HEK293 cells assessed as Ca2+ influx […] by fluorescence assay. Type of data set: cell-based. Put shortly: as §2
The subject of data set [21] is Transient receptor potential cation channel subfamily A member 1 (Homo sapiens), O75762 [F944A]. Nature of the data set: Agonist activity at human TRPA1 Phe944Ala mutant expressed in HEK293 cells assessed as Ca2+ influx […] by fluorescence assay. In kind it is cell-based. The gist of the method: as §2
In data set [22] the test system is Transient receptor potential cation channel subfamily A member 1 (Homo sapiens), O75762 [F909A]. In words: Agonist activity at human TRPA1 Phe909Ala mutant expressed in HEK293 cells assessed as Ca2+ influx […] fluorescence assay. In kind it is cell-based. The gist of the method:
as §2

Data set [23] has as its target Transient receptor potential cation channel subfamily A member 1 (Mus musculus, UniProt Q8BLA8). In words: Agonist activity at mouse TRPA1 expressed in CHO cells assessed as increase in calcium influx by Fluo-3 based FLIPR analysis. Type of data set: cell-based.
Data set [24] deals with T1, Transient receptor potential cation channel subfamily A member 1. Nature of the data set: Agonist activity at human TRPA1 expressed in HEK293 cells assessed as increase in calcium influx by Fluo-3/acetoxymethyl ester dye based FLIPR analysis. In kind it is cell-based.
Data set [25] concerns Transient receptor potential cation channel subfamily A member 1 (Homo sapiens), O75762 [F944A]. Nature of the data set: Agonist activity at human TRPA1 Phe944Ala mutant expressed in HEK293 cells assessed as Ca2+ influx at 100 uM by fluorescence assay. Type of data set: cell-based. The gist of the method: (§4)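 HEK293 cells stably expressing hTRPA1 point mutants, made by FuGENE 6 transfection, G418 (0.5 mg ml-1) selection and single-cell cloning, grown in DMEM with 25 mM HEPES, 10% FBS and geneticin. Ca2+ influx was read by Fluo dye fluorescence at room temperature, with calcimycin added at the end. Response was ΔRFU as % of calcimycin, with the DMSO vehicle subtracted.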

Data set [26] has as its system Transient receptor potential cation channel subfamily A member 1 (Homo sapiens), O75762 [F909A]. In words: Agonist activity at human TRPA1 Phe909Ala mutant expressed in HEK293 cells assessed as Ca2+ influx at 100 uM by fluorescence assay. In kind it is cell-based. Put shortly: as §4
The target in data set [27] is T1, Transient receptor potential cation channel subfamily A member 1. In words: Agonist activity at human TRPA1 expressed in HEK293 assessed as increase in calcium influx by […]. In kind it is cell-based.

Sequence of Transient receptor potential cation channel subfamily A member 1 (Homo sapiens), O75762 [F909A] (O75762 whole entry F909A): as the sequence (O75762 whole entry F944A) above, with F909A, A944F counted along it
T1 sequence (O75762 whole entry): as the sequence (O75762 whole entry F944A) above, with A944F counted along it
Sequence of Transient receptor potential cation channel subfamily A member 1 (Mus musculus, UniProt Q8BLA8) (Q8BLA8 whole entry): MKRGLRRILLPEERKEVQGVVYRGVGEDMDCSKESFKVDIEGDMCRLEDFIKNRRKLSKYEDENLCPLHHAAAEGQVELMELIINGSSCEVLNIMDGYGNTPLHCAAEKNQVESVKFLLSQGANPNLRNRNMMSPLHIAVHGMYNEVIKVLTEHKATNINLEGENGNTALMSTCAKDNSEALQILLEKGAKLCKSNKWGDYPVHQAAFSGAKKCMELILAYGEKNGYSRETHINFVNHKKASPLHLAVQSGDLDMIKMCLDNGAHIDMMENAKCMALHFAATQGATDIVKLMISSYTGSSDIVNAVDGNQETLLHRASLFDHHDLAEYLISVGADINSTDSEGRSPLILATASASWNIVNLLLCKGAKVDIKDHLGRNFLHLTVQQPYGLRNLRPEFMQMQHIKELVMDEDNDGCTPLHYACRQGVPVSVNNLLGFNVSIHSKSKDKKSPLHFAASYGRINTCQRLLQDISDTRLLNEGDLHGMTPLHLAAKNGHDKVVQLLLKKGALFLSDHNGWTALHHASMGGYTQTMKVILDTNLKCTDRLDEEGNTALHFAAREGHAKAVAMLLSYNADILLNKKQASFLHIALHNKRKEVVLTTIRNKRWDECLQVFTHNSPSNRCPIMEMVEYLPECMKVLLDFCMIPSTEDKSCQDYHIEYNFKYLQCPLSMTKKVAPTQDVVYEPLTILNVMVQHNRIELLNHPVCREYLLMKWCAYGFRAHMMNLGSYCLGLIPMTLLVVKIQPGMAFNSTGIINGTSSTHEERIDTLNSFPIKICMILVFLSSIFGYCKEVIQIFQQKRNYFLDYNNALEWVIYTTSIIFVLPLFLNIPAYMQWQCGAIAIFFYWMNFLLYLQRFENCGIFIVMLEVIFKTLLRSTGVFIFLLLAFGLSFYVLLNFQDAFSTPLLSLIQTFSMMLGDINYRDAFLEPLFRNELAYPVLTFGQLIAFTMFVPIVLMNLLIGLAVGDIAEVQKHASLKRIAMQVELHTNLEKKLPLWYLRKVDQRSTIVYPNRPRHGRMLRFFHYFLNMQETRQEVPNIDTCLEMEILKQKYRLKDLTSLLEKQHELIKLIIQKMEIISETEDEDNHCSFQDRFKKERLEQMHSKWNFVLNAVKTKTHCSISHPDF

As to `CC(Cc1ccc(O)c(O)c1)C(C)Cc1ccc(O)c(O)c1` (configuration not stated) [NORDIHYDROGUAIARETIC ACID], the EC50 in data set [1] was 35 µM; in data set [2] it was 4.9 µM. The outcome in data set [3] was Active. For the same molecule, the outcome in data set [4] was inactive.

Regarding `O=C(/C=C/c1ccc(C(F)(F)F)cc1)Nc1ccccc1C(=O)O`, the EC50 in data set [1] was 27 µM. In addition, the result in data set [5], in [14] and in [15] was inactive. Also, the inhibition entry in data set [6] was “inactive”. Besides, the IC50 in data set [7] was 34 µM. The Activity in [8] was 51%; in [9], 17%; in [10] it was 28%. For the same molecule, the outcome in data set [3], in data set [4], in data set [12] and in [13] was Active. In [11], this molecule gave a pKa of 3.4.

`O=C(O)c1cc([N+](=O)[O-])ccc1NCCCc1ccccc1` [5-NITRO-2-PHENYLPROPYLAMINOBENZOIC ACID [NPPB]]: the concentration for a half-maximal effect (EC50) in data set [1] worked out at 0.6 µM; in data set [16], 320 nM. The outcome in [17] was inactive. In addition, the outcome in [18] was Active.

Consider `CCCN(CCC)S(=O)(=O)c1ccc(C(=O)O)cc1` [PROBENECID], for which the EC50 in data set [19] came out at 4.2 mM. The result in [20] and in data set [21] was inactive. Moreover, the result in data set [22] was Active.

`O=C/C=C/c1ccccc1`: the EC50 in data set [1] was 9 µM; in data set [23], 61 µM. Also, in data set [3], the result was Active.

For `CC(C)=CCC/C(C)=C/CC/C(C)=C/CSc1ccccc1C(=O)O` [SALIRASIB], the results for the EC50 in data set [1] and in data set [24] were 0.8 µM and 7 µM, respectively. Further, the result in data set [17] was inactive. The result in data set [18] was Active.

As for `C=CCc1ccc(O)c(OC)c1` [EUGENOL], the EC50 in [1] came out at 168 µM; in data set [27], 261 µM. In addition, in data set [25], the result was inactive. Also, the result in [26] was Active.
